Experimental data of several laboratories.
Lines come from different studies, so protocols differ.
Target: Tyrosine-protein kinase Blk (BLK, Homo sapiens, UniProt P51451)

Structure (SMILES)	observed	mode	technique	tested at	endpoint	value
O=C1NC(=O)c2cc(Nc3ccc(F)cc3)c(Nc3ccc(F)cc3)cc21	cell-free assay			0.5 µM	remaining signal	94.3%
O=C(O)[C@H]1[C@H](Cn2nnc3ccccc3c2=O)CC[C@@H]1C(=O)c1ccc(OCCC2CCOCC2)cc1	cell-free assay		competition with immobilised ligand	1 µM	remaining binding	100%
CCN(CC)c1ccc(C2=NNC(=O)CC2C)cc1[N+](=O)[O-] (centres unmarked)	enzyme activity	inhibitor		10 µM	remaining activity	110%
COc1ccc2cc(OCC3(C(=O)O)CN(C(=O)c4ccc(F)cc4)C3)ccc2c1	cell-free assay		competition with immobilised ligand	1 µM	remaining binding	93%
COc1cc(Cl)c(C(=O)N[C@@H](CN[C@H]2CC[C@@H](N)CC2)Cc2ccc(C#N)cc2)cc1-c1ccc(CN[C@H](C)c2ccc(C)cc2)o1	enzyme activity	inhibitor		1 µM	remaining activity	80%
CC(C)(C)c1nc2c(s1)c1nc(N)ncc1c1ccc(NS(=O)(=O)c3c(F)cccc3F)c(F)c12	enzyme activity	inhibitor	radiometric	1 µM	remaining activity	52%
CC/C(=N\NC(=O)NCc1cccc(O)c1)c1ccc(O)c(C)c1O	enzyme activity	inhibitor		0.1 µM	inhibition	6%
Cc1cnc(NC2CCOCC2)nc1-n1cnc(C(=O)NC(CN)c2cc(F)cc(Cl)c2)c1 (centres unmarked)	enzyme activity	inhibitor	radiometric	1 µM	remaining activity	112%
O=c1cc(-c2cccc3c2Sc2ccccc2S3)oc(N2CCOCC2)c1	enzyme activity	inhibitor		0.5 µM	remaining activity	96.2%
Nc1c(C(=O)NCc2ccc(C(=O)NCCCC3CCCCC3)cc2)cnn1-c1ccccc1	cell-free assay		competition with immobilised ligand	0.1 µM	remaining binding	81%
COc1cc2ncnc(Nc3ccc(F)c(Cl)c3)c2cc1OCCCN1CCOCC1	cell-free assay			0.5 µM	remaining signal	87.7%
CC(C)CC(=O)N1CCc2nc(-c3ccc(Br)cc3)nc(N(C)Cc3ccccc3)c2C1	cell-free assay		competition with immobilised ligand	0.1 µM	remaining binding	84%
COc1cc2ncnc(Nc3ccc(Oc4ccccc4)cc3C)c2cc1OC	enzyme activity	inhibitor		1 µM	inhibition	85%
Cc1cc(NC(=O)c2cccc3cc(-c4cccc5[nH]nc(N)c45)ccc23)ccc1F	enzyme activity	inhibitor		0.1 µM	activity vs control	114%
CCC(=O)N[C@@H]1CC[C@H](C(=O)N(C)c2ccc(-c3nc4ccccc4o3)cc2)C1	cell-free assay		competition with immobilised ligand	1 µM	remaining binding	100%
O=C(Nc1cnn(-c2csc(C(=O)NC3COC3)c2)c1)Nc1ccccc1Cl	enzyme activity	inhibitor		5 µM	remaining activity	79.2%
Cc1ccc(C(=O)NCc2ccsc2)cc1C#Cc1cn(C(C)C)c2ncnc(N)c12	enzyme activity	inhibitor		1 µM	activity vs control	4%
